ChEMBL document CHEMBL2346548, “Design, synthesis, and structure-activity relationship studies of tryptanthrins as antitubercular agents” (J Nat Prod, 2013)
Converted amounts (≈) assume the structure as drawn.

Tests used:
[1] = Oral bioavailability in Sprague-Dawley rat at 20 mg/kg; assay type: ADME, organism-based; conditions: in vivo
[2] = Clearance in Sprague-Dawley rat at 5 mg/kg, iv; assay type: ADME, organism-based; parameters: dose 5 mg/kg, route intravenous; conditions: in vivo
Method in brief: (§1)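 Male Sprague-Dawley rats (n = 3), single 5 mg/kg iv dose as solution in PEG300/DMSO 50:50; plasma sampled 0.083–24 h, LC-MS bioanalysis; noncompartmental analysis, means.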

[3] = tested on: Mycobacterium tuberculosis; experiment: Antitubercular activity against Mycobacterium tuberculosis Erdman ATCC 35801 infected in C57BL/6 mouse assessed as viable bacterial load in lung at 200 mg/kg twice daily through gavage 5 days per week for 4 weeks starting on 10th day post-infection (reference value: 6.49 +/- 0.10 log10CFU/lung); assay type: functional
[4] = AUC (0 to infinity) in C57BL/6 mouse at 40 mg/kg, po formulated in 20% DMSODMSO, 20% PEG400, 60% (30% HP-beta-CD in water); assay type: ADME, organism-based; parameters: dose 40 mg/kg, route oral, time infinity; conditions: plasma
[5] = tested on: Mycobacterium tuberculosis; experiment: Antitubercular activity against non-replicating Mycobacterium tuberculosis H37Rv incubated for 10 days by LORA method; assay type: functional; conditions: 240 h
Method in brief: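 H37Rv carrying pFCA-luxAB was adapted to low oxygen by gradual self-depletion in a sealed, slowly stirred flask. It was then exposed to compounds for 10 days under anaerobic conditions. Cultures recovered for 28 h in ambient oxygen before n-decanal substrate was added and luminescence read. MIC was the lowest concentration giving a 90% reduction in luminescence versus untreated controls.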

[6] = Efflux ratio in human Caco2 cells incubated for 1 hr at 37 degC by HPLC-MS/MS method; assay type: ADME, cell-based; conditions: Caco-2
Salmonella typhimurium [7] = experiment: Mutagenicity in Salmonella typhimurium TA98 assessed as mean revertant colonies at 0.25 to 240 ug/well in absence of rat liver S9 fraction; assay type: toxicity, organism-based; conditions: salmonella enterica subsp. enterica serovar typhimurium
Method in brief: (§2)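 MicroAmes: strains preincubated with or without Aroclor-induced rat liver S9, duplicate wells, six concentrations 0.25–250 μg equivalents/well; DMSO vehicle, 4-nitroquinoline-N-oxide (−S9) and 2-aminoanthracene (+S9) positive controls; revertant colonies counted; cytotoxicity noted as reduced revertants or background lawn; precipitation recorded.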

Salmonella typhimurium [8] = experiment: Mutagenicity in Salmonella typhimurium TA98 assessed as mean revertant colonies at 0.25 to 240 ug/well in presence of rat liver S9 fraction; assay type: toxicity, organism-based; conditions: salmonella enterica subsp. enterica serovar typhimurium; method in brief: as §2
[9] = Tmax in C57BL/6 mouse at 40 mg/kg, po formulated in 20% DMSODMSO, 20% PEG400, 60% (30% HP-beta-CD in water); assay type: ADME, organism-based; parameters: dose 40 mg/kg, route oral; conditions: in vivo
Method in brief: (§3)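 Female C57BL/6 mice, single 40 mg/kg oral gavage; three mice per time point; plasma at 30 min to 24 h, LC-MS; noncompartmental parameters reported as means.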

Vero = experiment: Cytotoxicity against african green monkey Vero cells; assay type: cell-based, Chlorocebus sabaeus; conditions: Chlorocebus sabaeus, Vero; read-out: IC50
[10] = Cmax in Sprague-Dawley rat at 20 mg/kg, po; assay type: ADME, organism-based; parameters: dose 20 mg/kg, route oral; conditions: in vivo
[11] = tested on: Mycobacterium tuberculosis; experiment: Antitubercular activity against Mycobacterium tuberculosis H37Rv incubated at 37 degC for 7 days by microplate alamar blue assay; assay type: functional; conditions: Mycobacterium tuberculosis, H37Rv, 168 h
Method in brief: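 Mtb H37Rv was grown in 7H9 broth with glycerol, Casitone, 10% OADC and 0.05% Tween 80 to OD600 0.4. Compounds were 2-fold serially diluted from DMSO stocks in 7H9, and wells were inoculated at 2 × 10⁵ CFU/mL. After 7 days at 37 °C, Alamar Blue was added and read after a further 24 h. MIC was the lowest concentration preventing the blue-to-pink change.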

CYP3A4 = CYP3A4 (Homo sapiens, UniProt P08684); experiment: Inhibition of human recombinant CYP3A4 at 10 uM incubated for 30 mins at 37 degC using 7-benzyloxy-4-(trifluoromethyl)coumarin substrate; assay type: ADME; conditions: recombinant CYP3A4, probe 7-benzyloxy-4-(trifluoromethyl)coumarin
CYP2C9 = CYP2C9 (Homo sapiens, UniProt P11712); experiment: Inhibition of human recombinant CYP2C9 at 10 uM incubated for 80 mins at 37 degC using 7-methoxy-4-trifluoromethylcoumarin substrate; assay type: ADME; conditions: recombinant CYP2C9, probe 7-methoxy-4-trifluoromethylcoumarin
[12] = AUC (0 to infinity) in Sprague-Dawley rat at 5 mg/kg, iv; assay type: ADME, organism-based; parameters: time infinity, dose 5 mg/kg, route intravenous; conditions: plasma
Salmonella typhimurium [13] = experiment: Toxicity in Salmonella typhimurium TA100 assessed as compound level per well causing cytotoxicity at 0.25 to 240 ug/well in presence of rat liver S9 fraction; assay type: organism-based; conditions: salmonella enterica subsp. enterica serovar typhimurium; method in brief: as §2
Salmonella typhimurium [14] = experiment: Mutagenicity in Salmonella typhimurium TA100 assessed as mean revertant colonies at 0.25 to 240 ug/well in presence of rat liver S9 fraction; assay type: toxicity, organism-based; conditions: salmonella enterica subsp. enterica serovar typhimurium; method in brief: as §2
[15] = Permeability across basolateral to apical side in human Caco2 cells incubated for 1 hr at 37 degC by HPLC-MS/MS method; assay type: ADME, cell-based; conditions: Caco-2
[16] = Volume of distribution in Sprague-Dawley rat at 5 mg/kg, iv; assay type: ADME, organism-based; parameters: dose 5 mg/kg, route intravenous; conditions: in vivo; method in brief: as §1
[17] = Solubility in simulated gastric fluid at pH 1.5 by HPLC method; assay type: physicochemical
Method in brief: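 Compound at 200 μM final in 2% DMSO in simulated gastric fluid, shaken 24 h at room temperature; HPLC-photodiode array detection at 230 nm; duplicate means.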

[18] = Half life in Sprague-Dawley rat at 20 mg/kg, po; assay type: ADME, organism-based; parameters: dose 20 mg/kg, route oral; conditions: in vivo
[19] = tested on: Mycobacterium tuberculosis; experiment: Antitubercular activity against Mycobacterium tuberculosis Erdman ATCC 35801 infected in C57BL/6 mouse assessed as viable bacterial load in spleen at 200 mg/kg/day through gavage 5 days per week for 4 weeks starting on 10th day post-infection (reference value: 4.79 +/- 0.21 log10CFU/spleen); assay type: functional
[20] = Protein binding in human plasma at 10 uM incubated for 8 hrs at 37 degC by equilibrium dialysis method; assay type: ADME, cell-free; conditions: read-out: PPB (converted)
Method in brief: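 Equilibrium dialysis: 10 μM compound in 1% DMSO in human plasma vs 0.05 M phosphate buffer pH 7.5 across 12–14 K cutoff membrane, at least 8 h at 37 °C; HPLC-photodiode detection at 230 nm; duplicate means.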

[21] = tested on: Mycobacterium tuberculosis; experiment: Antitubercular activity against Mycobacterium tuberculosis Erdman ATCC 35801 infected in C57BL/6 mouse assessed as viable bacterial load in spleen at 200 mg/kg twice daily through gavage 5 days per week for 4 weeks starting on 10th day post-infection (reference value: 4.79 +/- 0.21 log10CFU/spleen); assay type: functional
[22] = Cmax in C57BL/6 mouse at 40 mg/kg, po formulated in 20% DMSODMSO, 20% PEG400, 60% (30% HP-beta-CD in water); assay type: ADME, organism-based; parameters: dose 40 mg/kg, route oral; conditions: in vivo; method in brief: as §3
[23] = Solubility in simulated intestinal fluid at pH 7.6 by HPLC method; assay type: physicochemical
Method in brief: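 Simulated intestinal fluid medium; each analogue 200 μM final in 2% DMSO, shaken 24 h at room temperature, then HPLC with photodiode array read at 230 nm; duplicate, means given.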

[24] = Metabolic stability in human liver microsomes assessed as parent compound remaining at 1 uM incubated for 1 hr by HPLC-MS/MS method; assay type: ADME, Microsome; conditions: read-out: Stability
Method in brief: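 Pooled mixed-gender human liver microsomes (0.3 mg/mL protein), 1 μM compound with NADP-regenerating system in phosphate buffer pH 7.4, 1 h at 37 °C; parent measured at start and end by HPLC-MS/MS; duplicate means.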

CYP3A4, sequence (P08684 whole entry): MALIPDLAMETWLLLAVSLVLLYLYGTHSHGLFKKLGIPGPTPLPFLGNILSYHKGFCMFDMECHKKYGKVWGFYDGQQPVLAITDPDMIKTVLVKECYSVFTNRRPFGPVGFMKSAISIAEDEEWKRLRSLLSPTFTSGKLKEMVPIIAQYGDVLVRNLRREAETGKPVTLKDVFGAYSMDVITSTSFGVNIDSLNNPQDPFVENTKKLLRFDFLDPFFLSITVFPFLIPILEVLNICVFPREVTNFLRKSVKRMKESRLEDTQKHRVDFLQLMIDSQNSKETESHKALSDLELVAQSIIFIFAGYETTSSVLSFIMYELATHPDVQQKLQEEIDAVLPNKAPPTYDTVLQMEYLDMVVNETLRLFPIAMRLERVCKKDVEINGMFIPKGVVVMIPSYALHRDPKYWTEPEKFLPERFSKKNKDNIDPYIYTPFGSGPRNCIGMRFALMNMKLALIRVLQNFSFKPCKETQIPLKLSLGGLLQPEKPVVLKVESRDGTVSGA
CYP2C9, sequence (P11712 whole entry): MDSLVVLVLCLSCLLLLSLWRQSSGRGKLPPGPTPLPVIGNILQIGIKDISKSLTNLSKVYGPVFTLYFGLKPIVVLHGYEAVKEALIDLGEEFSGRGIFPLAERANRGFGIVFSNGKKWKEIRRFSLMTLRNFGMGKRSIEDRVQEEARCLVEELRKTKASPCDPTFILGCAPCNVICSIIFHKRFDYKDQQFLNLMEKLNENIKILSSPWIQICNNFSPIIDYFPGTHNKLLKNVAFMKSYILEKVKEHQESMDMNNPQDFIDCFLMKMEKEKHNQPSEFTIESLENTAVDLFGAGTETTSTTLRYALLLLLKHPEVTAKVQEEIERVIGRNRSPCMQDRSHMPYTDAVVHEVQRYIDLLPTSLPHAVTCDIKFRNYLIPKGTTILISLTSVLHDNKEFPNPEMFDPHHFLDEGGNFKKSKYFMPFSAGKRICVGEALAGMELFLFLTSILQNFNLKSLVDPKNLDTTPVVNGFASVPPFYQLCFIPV

O=C1C2=Nc3ccccc3CN2c2ccc(Cl)cc21
bioavailability [1]: 8% | clearance [2]: 92.8 mL/min/kg | log10cfu [3]: 6.64 | AUC(0-inf) [4]: 968 ng·h/mL | MIC90 [5]: 24 µg/mL (≈ 89.3 µM) | efflux ratio at 1 h [6]: > 1 | Activity (Salmonella typhimurium [7]): Non-toxic | Activity (Salmonella typhimurium [8]): Non-toxic | Tmax [9]: 1.5 h | IC50 (Vero): 40 µg/mL (≈ 149 µM) | Cmax [10]: 50 ng/mL | MIC [11]: 0.125 µg/mL (≈ 0.465 µM) | inhibition at 0.5 h, 10 µM (CYP3A4): 1% | inhibition at 80 min, 10 µM (CYP2C9): 27% | AUC(0-inf) [12]: 930 ng·h/mL | Activity (Salmonella typhimurium [13]): >= 2.5 ug | Activity (Salmonella typhimurium [14]): Non-toxic | Papp B→A at 1 h [15]: 20.8 ×10⁻⁶ cm/s | Vd [16]: 11.7 L/kg | solubility [17]: 79.2 µM (≈ 21.3 µg/mL) | half-life [18]: 3.33 h | log10cfu [19]: 4.85 | fraction unbound at 8 h, 10 µM [20]: 0.013 | log10cfu [21]: 4.89 | Cmax [22]: 371 ng/mL | solubility [23]: 19.3 µM (≈ 5.19 µg/mL) | remaining at 1 h, 1 µM [24]: 53%
